The values that follow come from ChEMBL document CHEMBL1932986, “Synthesis and in vitro antimycobacterial activity of compounds derived from (R)- and (S)-2-amino-1-butanol - The crucial role of the configuration” (Eur J Med Chem, 2012).

Assay [1] deals with Micrococcus luteus. Nature of the assay: Antibacterial activity against Micrococcus luteus ATCC 9631 at 20 mg/ml after 24 hrs by agar diffusion test. In kind it is functional, organism-based. The essentials: (§1)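 Agar diffusion: bacteria grown 24 h at 37 °C on nutrient agar; wells cut in the seeded agar are filled with compound solution in DMSO. Read-out is the diameter of the clear zone around the application point.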
Background: A growth-free zone around the sample is the usual read-out of agar diffusion tests.

Assay [2] relates to Bacillus subtilis. Briefly: Antibacterial activity against Bacillus subtilis ATCC 6633 at 4 mg/ml after 24 hrs by agar diffusion test. The format is functional, organism-based. The gist of the method: as §1
Assay [3] concerns Acinetobacter johnsonii. Briefly: Antibacterial activity against Acinetobacter johnsonii ATCC 17909 at 4 mg/ml after 24 hrs by agar diffusion test. In kind it is functional. The essentials: as §1
For assay [4], the system named is Bacillus cereus. Briefly: Antibacterial activity against Bacillus cereus ATCC 11778 at 4 mg/ml after 24 hrs by agar diffusion test. In kind it is functional, organism-based. The essentials:
as §1

Assay [5] relates to Priestia megaterium. Briefly: Antibacterial activity against Bacillus megaterium NRRL 1353895 at 4 mg/ml after 24 hrs by agar diffusion test. In kind it is functional, organism-based. The essentials: as §1
Assay [6] deals with Micrococcus luteus. Nature of the assay: Antibacterial activity against Sarcina lutea ATCC 9341 at 20 mg/ml after 24 hrs by agar diffusion test. In kind it is functional, organism-based. The essentials: as §1
Assay [7] has as its system Bacillus mycoides. Briefly: Antibacterial activity against Bacillus mycoides DSMZ 274 at 4 mg/ml after 24 hrs by agar diffusion test. The format is functional, organism-based. The essentials:
as §1

Assay [8] relates to Bacillus mycoides. Briefly: Antibacterial activity against Bacillus mycoides DSMZ 274 at 20 mg/ml after 24 hrs by agar diffusion test. The format is functional, organism-based. The gist of the method: as §1
The test system of assay [9] is Micrococcus luteus. Briefly: Antibacterial activity against Micrococcus luteus ATCC 9631 at 4 mg/ml after 24 hrs by agar diffusion test. In kind it is functional, organism-based. The essentials: as §1
For assay [10], the system named is Acinetobacter johnsonii. Briefly: Antibacterial activity against Acinetobacter johnsonii ATCC 17909 at 20 mg/ml after 24 hrs by agar diffusion test. The format is functional. The essentials: as §1
Assay [11] relates to Priestia megaterium. Nature of the assay: Antibacterial activity against Bacillus megaterium NRRL 1353895 at 20 mg/ml after 24 hrs by agar diffusion test. The format is functional, organism-based. The gist of the method:
as §1

Assay [12] relates to Bacillus cereus. Briefly: Antibacterial activity against Bacillus cereus ATCC 11778 at 20 mg/ml after 24 hrs by agar diffusion test. In kind it is functional, organism-based. The gist of the method: as §1
In assay [13] the test system is Bacillus. Nature of the assay: Antibacterial activity against Bacillus idosus B 241 at 4 mg/ml after 24 hrs by agar diffusion test. In kind it is functional, organism-based. The gist of the method: as §1
Assay [14] relates to Bacillus subtilis. Nature of the assay: Antibacterial activity against Bacillus subtilis ATCC 6633 at 20 mg/ml after 24 hrs by agar diffusion test. The format is functional, organism-based. The essentials: as §1
The test system of assay [15] is Micrococcus luteus. Briefly: Antibacterial activity against Sarcina lutea ATCC 9341 at 4 mg/ml after 24 hrs by agar diffusion test. In kind it is functional, organism-based. The essentials:
as §1

Assay [16] relates to Bacillus. Nature of the assay: Antibacterial activity against Bacillus idosus B 241 at 20 mg/ml after 24 hrs by agar diffusion test. In kind it is functional, organism-based. The essentials:
as §1

Take GENTAMICIN: the inhibition zone (IZ) was determined as 38 mm in assay [1]; 27 mm in assay [2]; 31 mm in assay [3]; 26 mm in assay [4]; 30 mm in assay [5]; 34 mm in assay [6]. For the same sequence, the inhibition zone (IZ) in assay [7] is 28 mm; in assay [8], 32 mm; in assay [9], 28 mm; in [10], 39 mm; in [11], 36 mm; in assay [12], 29 mm. Also, the inhibition zone (IZ) in [13] amounted to 29 mm; in assay [14] it was 30 mm; in assay [15], 28 mm; in assay [16] it was 35 mm.
